Source: PubChem BioAssay
This is a sample that favours compounds with a hit; in the whole collection about 3.1% have one here.
KCNK9 block: inhibitors of human KCNK9 two-pore domain potassium channel; HEK293 KCNK9, FluxOR thallium flux fluorescence; active compounds read low; actives 1.2% (n = 310,000); B-score at 10 µM; Q9NPC2;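 active = ratio B-score over 3 SD below the library mean, with starting fluorescence within 5 SD of its mean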;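 note: negative B-score means less thallium flux so channel inhibition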
KCNQ1 block: blocks the human KCNQ1 potassium channel; CHO-K1 KCNQ1, FluxOR thallium flux fluorescence; active compounds read high; B-score at 10 µM; actives 1.3% (n = 310,000); AID 2642;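 active = compounds whose thallium flux B-score, printed positive for inhibition, exceeds three library SD while starting fluorescence stays within three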;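 note: channel opened by potassium depolarization with thallium stimulus after 20 min compound exposure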
KCNQ1 pot: human KCNQ1 channel potentiation or activation | AID 2648 | B-score at 10 µM | P51787 | actives 0.35% (n = 310,000) | CHO-K1 KCNQ1, thallium flux FluxOR fluorescence; active compounds read high;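 active = fluorescence ratio B-score, a plate-corrected score, at least three library SD, with initial intensity B-score within 5 SD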
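Schedule – 37 °C overnight plating, 90-min dark dye load, 20-min compound pretreatment · System – stable KCNQ1 CHO-K1 line · Probe or stimulus – thallium- and potassium-containing depolarizing buffer · Measured by – kinetic FluxOR fluorescence, 10 s baseline plus 110 s post-stimulus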
KCNK3 block: human KCNK3 channel inhibition, primary screen | O14649 | CHO-KCNK3 thallium flux, FluxOR fluorescence; active compounds read low | actives 0.84% (n = 340,000) | B-score at 10 µM | AID 602410;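 active = B-score under library mean minus 4 SD, starting fluorescence ratio at most library mean plus 5 SD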;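 note: more negative B-score means stronger inhibition of thallium flux through KCNK3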
hERG rescue: compounds protecting human hERG from proarrhythmic drug block. actives 0.51% (n = 310,000). CHO-hERG, FluxOR thallium flux, dofetilide IC70 present. Q12809. activation (rescue from dofetilide block), less the hit threshold, % at 10 µM;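 active = activation above the mean of controls blocked by dofetilide plus 5 SD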;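 note: thallium influx through hERG after potassium depolarization seen as dye fluorescence rise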
Numbers without * were called inactive; i = inactive; . = no result shown; ! = not confirmed by another sample.

SMILES	KCNK9 block	KCNQ1 block	KCNQ1 pot	KCNK3 block	hERG rescue
Clc1ccc(C[n+]2c(-c3ccccc3)cc(-c3ccccc3)cc2-c2ccccc2)cc1	-8.27*	13*	i	i	-36.2
CC[n+]1c(/C=C/C=C/c2ccc(N(C)C)cc2)sc2ccccc21	-6.65*	i	i	-10.8*	-28.7
CC1N=C(c2ccccc2Cl)c2cc(Br)ccc2NC1=O (centres undefined)	i	i	i	i	7.6*
COc1cccc(-n2c(/C=C/c3ccc(O)c(O)c3)nc3ccccc3c2=O)c1	i	6*	i	i	-27.8
COC(=O)C1=C(c2cccc(C#N)c2)C[C@@H]2CC[C@H]1N2C(=O)NCCNC(C)=O	.	.	.	i	.
CCc1cccc(CC)c1NC(=S)N1CC2CC(C1)c1cccc(=O)n1C2 (centres undefined)	i	i	i	i	-5.7
NC(=O)c1cc(N2CC2)c([N+](=O)[O-])cc1[N+](=O)[O-]	i	i	i	i	-3.3
CCOc1ccc(-c2cc(C)[n+](CCc3ccc(OC)c(OC)c3)c(-c3ccc(OCC)cc3)c2)cc1	i	10*	i	i	-27.6
CC(=O)OC(C)(C)/C=C/C(=O)C(C)(O)C1[C@H](O)C[C@@]2(C)C3CC=C4C(CC[C@@H](O)C4(C)C)[C@]3(CO)C(=O)C[C@]12C (some centres undefined)	i	i	13*	i	3.4
CCN(CC)c1ccc(N=Cc2c(O)n(-c3ccccc3)c(=O)[nH]c2=O)cc1	i	i	i	i	-11.3
CCN1/C(=C\C=C\C2=[N+](CC)c3ccccc3C2(C)C)C(C)(C)c2ccccc21	i	21*	i	i	-55.6
C[N+](C)(C)CC1CCCC(C[N+](C)(C)C)C1=O (centres undefined)	.	.	.	i	.
COc1ccc(C2N(c3cc(C)on3)C(=O)C3CCCN32)cc1 (centres undefined)	i	i	i	i	-8.9
CC(=NCCN1CCCCC1)c1c(O)n(-c2ccc(Cl)cc2)c(=O)[nH]c1=O	i	i	i	i	-11.1
CCCn1c(C)c(C(=O)c2cccc3ccccc23)c2ccccc21	.	.	.	-10.5*	.
O=c1[nH]c(=S)[nH]c(O)c1N=Nc1ccc(S(=O)(=O)N2CCc3ccccc32)cc1	i	i	i	i	12.7*
CCN(CC)c1ccc(N=Cc2c(O)n(Cc3ccccc3)c(=O)[nH]c2=O)cc1	-7.25*!	7*!	i	i	-11.6
C/C(=N\NC(=O)c1ccccc1)c1c(O)n(Cc2ccccc2)c(=O)[nH]c1=O	i	i	i	i	-12.3
O=C(CCCN1CCC2(CC1)C(=O)NCN2c1ccccc1)c1ccc(F)cc1	i	i	23*	i	-15.3
Cc1cc(-c2ccccc2)cc(-c2ccccc2)[n+]1CCc1ccccc1	-8.03*	8*	i	i	-25.7
O=[N+]([O-])c1ccc(-[n+]2c(-c3ccccc3)cc(-c3ccccc3)cc2-c2ccccc2)cc1	i	i	i	i	-10.3
CN(C)C(=O)Oc1ccc(OCc2n(C)c3ccccc3[n+]2C)cc1	i	i	i	i	-11.5
C[n+]1c(-c2ccccc2)cc(-c2ccc(O)cc2)cc1-c1ccccc1	i	i	i	i	-23.3
CN1Cc2cccnc2N(C)Cc2cc(Cl)ccc21	i	i	i	i	-9.9
CNC1(c2ccc(F)cc2)CCCCC1	.	.	.	i	.
SMILES	KCNK9 block	KCNQ1 block	KCNQ1 pot	KCNK3 block	hERG rescue
c1ccc2c(CNC3CCCCC3)c[nH]c2c1	-7.06*	i	i	.	-8.3
COc1cccc(CCNCc2c(F)cccc2F)c1	i	i	i	i	-2.5
CC/C(=N\NC(=O)c1ccccc1)c1c(O)n(C2CCCCC2)c(=O)[nH]c1=O	i	7*	i	i	-14.0
Cc1c(Cl)cccc1NC(=S)N1CC2CC(C1)c1cccc(=O)n1C2 (centres undefined)	i	i	30*	i	-4.2
COc1ccc(Cn2c(O)c(/C=N/NC(=O)c3ccccc3)c(=O)[nH]c2=O)cc1	i	7*	i	i	-16.0
COc1cccc(CC(=O)N2CCN(Cc3cccc(Cl)c3)CC2)c1	i	i	8*	i	-4.9
C/C(=N\Nc1cccc2ccccc12)c1c(O)n(Cc2ccccc2)c(=O)[nH]c1=O	-7.22*	i	i	i	-1.4
COC(=O)C(C)Oc1cc(C)cc2oc(=O)c3c(c12)CCCC3 (centres undefined)	i	i	i	-9.19*	-5.8
CC[n+]1c(/C=C/N(C)c2ccccc2)sc2ccc(Cl)cc21	i	6*	i	i	-22.9
CCCCn1c(=O)c(C(=O)Nc2cnccn2)c(O)c2ccccc21	i	9*	i	i	-40.0
CCCCCc1nc2ccccc2c(=O)n1-c1ccc(Cl)cc1[N+](=O)[O-]	i	i	i	i	-3.1
O=c1[nH]c(=S)n(Cc2ccc(F)cc2)c(O)c1C=NCc1cccnc1	i	i	i	i	-12.2
O=[N+]([O-])c1ccccc1-c1cc(-c2ccccc2)cc(-c2ccccc2)[n+]1Cc1ccccc1Cl	-8*	8*	i	.	-29.8
CC(C)NC(C)C(=O)C12CC3CC(CC(C3)C1)C2 (centres undefined)	i	i	i	i	-8.1
COc1ccc(Cn2c(O)c(/C=N/NC(=O)c3ccncc3)c(=O)[nH]c2=O)cc1	i	i	i	i	-12.5
COc1ccc(-n2c(/C=C/c3ccc(O)c(OC)c3)nc3ccccc3c2=O)cc1	i	i	i	i	-15.9
O=C(c1ccc(F)cc1)C(Cc1ccccc1)N1CCCCC1 (centres undefined)	i	i	i	i	-6.5
COc1cccc(N2CCN(Cc3cccc(Cl)c3)CC2)c1	i	i	i	i	-12.0
CC(C)C[C@H]1C(=O)N2CCCC2[C@]2(O)O[C@](NC(=O)[C@@H]3C=C4c5cccc6[nH]cc(c56)CC4N(C)C3)(C(C)C)C(=O)N12 (some centres undefined)	i	8*	i	i	-10.1
CC(C(=O)c1c[nH]c2ccccc12)N1CCc2ccccc2C1 (centres undefined)	i	i	i	i	-2.3
ClC(Cl)=C(c1ccc(Cl)cc1)c1ccc(Cl)cc1	.	.	.	i	.
COc1ccc2c(c1)C(c1ccc(N(CCCl)CCCl)cc1)=NCC2	.	.	.	-8.72*	.
ClCCN(CCCl)c1ccc(C2=NCCc3ccccc32)cc1	.	.	.	i	.
O=C(c1cc(C(=O)NCc2ccccc2)c(=O)n(Cc2ccccc2)c1)c1cc(Br)ccc1O	i	6*	i	i	-7.9
